Source: PMC2857698 (Biochemistry, 2010)
“And” between values parts separate entries of the source, which are not always exact repeats. Equal values may be shown once. Read-outs that look alike come from different tables or passages of the source.

Key:
[1] = test system: EH domain of EHD1; assay: ITC of NPF peptides binding to EHD1 EH; set-up: species or system mouse; details: ITC, 25 mM MOPS pH 7.0, 1 mM CaCl2
Method in brief: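 Mouse EHD1 EH domain (V437–E534) expressed as a GST fusion, purified on glutathione resin and thrombin-cleaved on beads. Protein and peptides were dialysed at 4°C against 25 mM MOPS pH 7.0, 1 mM CaCl2, with KCl varied where applicable. ITC was run at 20°C unless stated (5–25°C), with 50–200 μM protein in the cell and peptide titrant 10-fold higher. Single-site fit gave Ka, n and ΔH; ΔG = −RTlnKa, and TΔS came from ΔG = ΔH − TΔS.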

[2] = target: Rsn5-NPF1 peptide (first NPF motif of Rabenosyn-5) (UniProt Q9H1K0); assay: ITC; details: pH 7.0; 20 C; 0 mM KCl added; 1 mM CaCl2; 25 mM MOPS pH 7.0
Rsn5-NPF1 peptide (first NPF motif of Rabenosyn-5), sequence (Q9H1K0 whole entry, looked up, the tested form may be a part): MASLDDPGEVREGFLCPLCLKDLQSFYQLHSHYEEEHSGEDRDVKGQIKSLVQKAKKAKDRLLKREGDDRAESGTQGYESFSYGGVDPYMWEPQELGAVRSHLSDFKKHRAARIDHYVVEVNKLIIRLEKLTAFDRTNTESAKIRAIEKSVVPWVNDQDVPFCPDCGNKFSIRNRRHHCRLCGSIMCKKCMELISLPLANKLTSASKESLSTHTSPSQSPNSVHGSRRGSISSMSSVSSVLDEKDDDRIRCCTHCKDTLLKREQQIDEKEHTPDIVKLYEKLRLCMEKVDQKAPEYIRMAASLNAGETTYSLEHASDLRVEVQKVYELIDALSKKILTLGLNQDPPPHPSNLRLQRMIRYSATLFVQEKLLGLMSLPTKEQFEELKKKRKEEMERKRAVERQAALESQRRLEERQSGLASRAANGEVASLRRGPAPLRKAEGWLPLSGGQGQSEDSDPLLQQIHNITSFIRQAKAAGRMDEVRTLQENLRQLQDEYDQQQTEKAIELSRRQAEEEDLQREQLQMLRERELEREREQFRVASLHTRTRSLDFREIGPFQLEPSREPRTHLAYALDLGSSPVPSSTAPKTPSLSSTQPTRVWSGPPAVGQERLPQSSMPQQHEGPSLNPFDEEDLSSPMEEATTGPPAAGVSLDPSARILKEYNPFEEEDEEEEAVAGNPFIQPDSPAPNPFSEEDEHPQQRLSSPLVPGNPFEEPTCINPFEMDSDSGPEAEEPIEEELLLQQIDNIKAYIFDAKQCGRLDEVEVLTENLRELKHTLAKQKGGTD

[3] = target: Rsn5-NPF1 peptide (first NPF motif of Rabenosyn-5) (UniProt Q9H1K0); assay: ITC; details: pH 7.0; 20 C; 0 mM KCl added; 1 mM CaCl2; 25 mM MOPS pH 7.0; remark: listed apart in the source
[4] = target: EH domain of EHD1 (mouse), residues V437 to E534 (mouse) (UniProt Q9WVK4)
[5] = target: T1, EH domain of Reps1; assay: ITC
T1 chain: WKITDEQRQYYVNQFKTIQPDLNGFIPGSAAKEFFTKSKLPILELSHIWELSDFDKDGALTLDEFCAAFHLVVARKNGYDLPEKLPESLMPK

[6] = target: T2, EH domain of EHD1 (mouse), residues V437 to E534 (mouse, UniProt Q9WVK4 437-534); assay: ITC
T2 sequence (looked up): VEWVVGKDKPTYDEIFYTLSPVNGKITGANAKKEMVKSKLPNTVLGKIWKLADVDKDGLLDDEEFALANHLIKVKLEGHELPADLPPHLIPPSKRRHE

[7] = target: T2, EH domain of EHD1 (mouse), residues …; assay: ITC; remark: listed apart in the source
[8] = target: T2, EH domain of EHD1 (mouse), residues …; assay: ITC; remark: listed apart in the source
[9] = target: T2, EH domain of EHD1 (mouse), residues …; assay: ITC; remark: listed apart in the source
[10] = target: T2, EH domain of EHD1 (mouse), residues …; assay: ITC; remark: listed apart in the source
[11] = target: T2, EH domain of EHD1 (mouse), residues …; assay: ITC; remark: listed apart in the source
[12] = target: T2, EH domain of EHD1 (mouse), residues …; assay: ITC; remark: listed apart in the source
[13] = target: T2, EH domain of EHD1 (mouse), residues …; assay: ITC; remark: listed apart in the source
[14] = target: T2, EH domain of EHD1 (mouse), residues …; assay: ITC; remark: listed apart in the source
[15] = target: T2, EH domain of EHD1 (mouse), residues …; assay: ITC; remark: listed apart in the source
[16] = target: T2, EH domain of EHD1 (mouse), residues …; assay: ITC; remark: listed apart in the source
[17] = target: T2, EH domain of EHD1 (mouse), residues …; assay: ITC; remark: listed apart in the source
[18] = target: T2, EH domain of EHD1 (mouse), residues …; assay: ITC; remark: listed apart in the source

Ac-YESTNPFTAK-NH2 [Rfp2-NPF2]
Ka ([1]; 5.0 °C): 17800 M⁻¹
TΔS ([1]; 5.0 °C): -3.867 kcal/mol
ΔH ([1]; 5.0 °C): -9.279 kcal/mol
ΔS ([1]; 5.0 °C): −13.9 cal mol^−1 K^−1
Ka ([1]; 10.0 °C): 12800 M⁻¹
TΔS ([1]; 10.0 °C): -4.729 kcal/mol
ΔG ([1]; 10.0 °C): -5.316 kcal/mol
ΔH ([1]; 10.0 °C): -10.04 kcal/mol
ΔS ([1]; 10.0 °C): −16.7 cal mol^−1 K^−1
Ka ([1]; 15.0 °C): 9390 M⁻¹
TΔS ([1]; 15.0 °C): -5.562 kcal/mol
ΔG ([1]; 15.0 °C): -5.233 kcal/mol
ΔH ([1]; 15.0 °C): -10.79 kcal/mol
ΔS ([1]; 15.0 °C): −19.3 cal mol^−1 K^−1
TΔS ([1]; 20.0 °C): -6.802 kcal/mol
ΔG ([1]; 20.0 °C): -5.122 kcal/mol
ΔH ([1]; 20.0 °C): -11.92 kcal/mol
ΔS ([1]; 20.0 °C): −23.2 cal mol^−1 K^−1
Ka ([1]; 20 °C, KCl 75.0 mM): 6460 M⁻¹
TΔS ([1]; 20 °C, KCl 75.0 mM): -6.744 kcal/mol
ΔG ([1]; 20 °C, KCl 75.0 mM): -5.106 kcal/mol
ΔH ([1]; 20 °C, KCl 75.0 mM): -11.84 kcal/mol
ΔS ([1]; 20 °C, KCl 75.0 mM): −23.0 cal mol^−1 K^−1
Ka ([1]; 20 °C, KCl 150.0 mM): 6910 M⁻¹
TΔS ([1]; 20 °C, KCl 150.0 mM): -6.802 kcal/mol
ΔG ([1]; 20 °C, KCl 150.0 mM): -5.145 kcal/mol
ΔH ([1]; 20 °C, KCl 150.0 mM): -11.96 kcal/mol
ΔS ([1]; 20 °C, KCl 150.0 mM): −23.2 cal mol^−1 K^−1
Ka ([1]; 20 °C, KCl 300.0 mM): 7490 M⁻¹
TΔS ([1]; 20 °C, KCl 300.0 mM): -6.568 kcal/mol
ΔG ([1]; 20 °C, KCl 300.0 mM): -5.192 kcal/mol
ΔH ([1]; 20 °C, KCl 300.0 mM): -11.77 kcal/mol
ΔS ([1]; 20 °C, KCl 300.0 mM): −22.4 cal mol^−1 K^−1
Ka ([1]; 20 °C, KCl 450.0 mM): 7810 M⁻¹
TΔS ([1]; 20 °C, KCl 450.0 mM): -6.069 kcal/mol
ΔG ([1]; 20 °C, KCl 450.0 mM): -5.217 kcal/mol
ΔH ([1]; 20 °C, KCl 450.0 mM): -11.29 kcal/mol
ΔS ([1]; 20 °C, KCl 450.0 mM): −20.7 cal mol^−1 K^−1
Ka ([1]; 25.0 °C): 4700 M⁻¹
TΔS ([1]; 25.0 °C): -8.32 kcal/mol
ΔG ([1]; 25.0 °C): -5.005 kcal/mol
ΔH ([1]; 25.0 °C): -13.32 kcal/mol
ΔS ([1]; 25.0 °C): −27.9 cal mol^−1 K^−1

EHD1 EH domain (EH domain-containing protein 1, C-terminal EH domain)
ΔH [2]: -11.3 kcal/mol
ΔH [3]: -11.3 kcal/mol

Rabenosyn-5 peptide containing two NPF motifs
stoichiometry N [4]: 2

Ac-YESTNPFTAK-NH2 [Rfp2-NPF2, peptide of NPF2 of Rab11-Fip2 (Ac-YESTNPFTAK-NH2)]
Ka [5]: 2000 M⁻¹
Ka [6]: 6460 M⁻¹
dH [6]: -11.8 kcal/mol
stoichiometry N [6]: 0.96
Ka [7]: 6910 M⁻¹
dH [7]: -12 kcal/mol
stoichiometry N [7]: 1.02
Ka [8]: 7490 M⁻¹
dH [8]: -11.8 kcal/mol
stoichiometry N [8]: 0.99
Ka [9]: 7810 M⁻¹
dH [9]: -11.3 kcal/mol
stoichiometry N [9]: 1.04
Ka [10]: 17800 M⁻¹
dH [10]: -9.28 kcal/mol
stoichiometry N [10]: 0.97
Ka [11]: 12800 M⁻¹
dH [11]: -10 kcal/mol
stoichiometry N [11]: 1.02
Ka [12]: 9390 M⁻¹
dH [12]: -10.8 kcal/mol
stoichiometry N [12]: 1.03
Ka [13]: 6640 M⁻¹ and 7030 M⁻¹
dH [13]: -11.9 kcal/mol and -11.8 kcal/mol
stoichiometry N [13]: 1.03 and 1.01
Ka [14]: 4700 M⁻¹
dH [14]: -13.3 kcal/mol
stoichiometry N [14]: 0.99

Ac-GPSLNPFDEED-NH2 [Rsn5-NPF1, peptide of NPF1 of Rabenosyn-5 (Ac-GPSLNPFDEED-NH2)]
Ka [5]: 2000 M⁻¹
Ka [15]: 302000 M⁻¹
dH [15]: -10.4 kcal/mol
stoichiometry N [15]: 0.97
Ka [16]: 168000 M⁻¹
dH [16]: -10.4 kcal/mol
stoichiometry N [16]: 0.97
Ka [6]: 115000 M⁻¹
dH [6]: -10.3 kcal/mol
stoichiometry N [6]: 0.95
Ka [17]: 86500 M⁻¹
dH [17]: -10.9 kcal/mol
stoichiometry N [17]: 0.99
Ka [18]: 65000 M⁻¹
dH [18]: -10.5 kcal/mol
stoichiometry N [18]: 1.05
Ka [7]: 53000 M⁻¹
dH [7]: -10.5 kcal/mol
stoichiometry N [7]: 1.09
Ka [8]: 24800 M⁻¹
dH [8]: -10.3 kcal/mol
stoichiometry N [8]: 1.04
Ka [9]: 17800 M⁻¹
dH [9]: -10.4 kcal/mol
stoichiometry N [9]: 1.04
Ka [10]: 2.03e+06 M⁻¹
dH [10]: -8.99 kcal/mol
stoichiometry N [10]: 0.98
Ka [11]: 1.71e+06 M⁻¹
dH [11]: -9.68 kcal/mol
stoichiometry N [11]: 0.98
Ka [12]: 1.1e+06 M⁻¹
dH [12]: -10.4 kcal/mol
stoichiometry N [12]: 0.99
Ka [13]: 814000 M⁻¹ and 861000 M⁻¹
dH [13]: -11.3 kcal/mol
stoichiometry N [13]: 0.98 and 1.02
Ka [14]: 606000 M⁻¹
dH [14]: -11.9 kcal/mol
stoichiometry N [14]: 0.98
